Consider 21 molecules from ChEMBL document CHEMBL1938338, “In vitro inhibition of translation initiation by N,N'-diarylureas--potential anti-cancer agents” (Bioorg Med Chem Lett, 2012).

Active and inactive are the calls of the source. The calls are words filed in the database; no cut-off is given here.

The nature of series [1]: Antiproliferative activity against mouse KLN205 cells after 5 days by SRB assay. The series is classed as functional, cell-based. Conditions: 120 h. In short, it runs like this:
(§1)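 Adherent cells were exposed for 5 days to four concentrations (0.54, 1.8, 6, 20 µM), each point in triplicate. Cells were fixed in cold 10% TCA, stained with 0.4% SRB in 1% acetic acid and solubilized in 10 mM Tris pH 10, then A490 was read. Time-zero plates were included. IC50 is 50% growth inhibition from 100×(T−T0)/(C−T0).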

Series [2] in a line: Antiproliferative activity against human CRL2813 cells after 5 days by SRB assay. The series is classed as functional, cell-based. As to conditions: CRL2813, 120 h. In outline: as §1
Series [3] deals with Eukaryotic translation initiation factor 2-alpha kinase 1 (Homo sapiens) (UniProt Q9BQI3). Nature of the series: Activation of EIF2alpha kinase in human CRL2351 cells assessed as reduction in eIF2-GTP-initiator methionine tRNA ternary complex measuring increase in firefly/renilla luciferase ratio at 2.5 to 20 uM after 16 hrs by dual luciferase reporter gene assay relative to control. The series is classed as cell-based. In short, it runs like this: (§2)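 CRL-2351 cells (10^4 per well) were transiently transfected one day after seeding with the bidirectional pBISA-DL(ATF-4) firefly/renilla luciferase plasmid (Lipofectamine 2000). After 16 h compound exposure, lysates were read by Dual-Glo luciferase. F/R ratio was normalized to DMSO vehicle (F/R = 1). Runs were dose-response with at least four points, in triplicate.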

The nature of series [4]: Antiproliferative activity against human CRL2351 cells after 5 days by SRB assay. The series is classed as functional, cell-based. Conditions: 120 h. In short, it runs like this: as §1
For series [5], the target named is Eukaryotic translation initiation factor 2-alpha kinase 1 (Homo sapiens) (UniProt Q9BQI3). Put plainly: Activation of EIF2alpha kinase in human CRL2351 cells assessed as reduction in eIF2-GTP-initiator methionine tRNA ternary complex measuring increase in firefly/renilla luciferase ratio at 5 uM after 16 hrs by dual luciferase reporter gene assay relative to control. The series is classed as cell-based. In outline:
as §2

Series [6] is described as follows: Aqueous solubility of compound. The series is classed as physicochemical. Conditions: buffer.
Series [7] deals with Eukaryotic translation initiation factor 2-alpha kinase 1 (Homo sapiens) (UniProt Q9BQI3). Nature of the series: Activation of EIF2alpha kinase in human CRL2351 cells assessed as phosphorylation of eIF2alpha at 5 uM […] by Western blot analysis. The series is classed as cell-based. In short, it runs like this: (§3)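 Cells were grown to 70% confluency in serum-containing medium without antibiotics, then treated (KLN at 20 µM, CRL-2351 at 5 µM) for 6 h. They were washed in cold PBS and lysed on ice for 1 h. Protein was measured by BCA. SDS-PAGE immunoblots were probed for phospho-Ser51 eIF2α, total eIF2α, CHOP and β-actin.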

For series [8] the target is unchanged. Put plainly: Activation of EIF2alpha kinase in human CRL2351 cells assessed as reduction in eIF2-GTP-initiator methionine tRNA ternary complex measuring increase in firefly/renilla luciferase ratio at 2.5 uM after 16 hrs by dual luciferase reporter gene assay relative to control. The series is classed as cell-based. In short, it runs like this: as §2
For series [9], the target named is Eukaryotic translation initiation factor 2-alpha kinase 1 (Mus musculus) (UniProt Q9Z2R9). Nature of the series: Activation of EIF2alpha kinase in mouse KLN205 cells assessed as reduction in eIF2-GTP-initiator methionine tRNA ternary complex measuring increase in firefly/renilla luciferase ratio at 20 uM after 16 hrs by dual luciferase reporter gene assay relative to control. The series is classed as cell-based. In short, it runs like this:
(§4)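 KLN-205 cells were stably transfected with the bidirectional pBISA-DL(ATF-4) firefly/renilla luciferase reporter: 10^5 cells were seeded per 60-mm dish, transfected the next day and selected with antibiotics. After 16 h compound exposure, lysates were read by Dual-Glo luciferase. F/R ratio was normalized to DMSO vehicle (F/R = 1).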

The target is the same in series [10]. Put plainly: Activation of EIF2alpha kinase in mouse KLN205 cells assessed as CHOP protein expression at 20 uM after […] by Western blot analysis. The series is classed as cell-based. In outline: as §3
Series [11] has the same target. Nature of the series: Activation of EIF2alpha kinase in mouse KLN205 cells assessed as phosphorylation of eIF2alpha at 20 uM […] by Western blot analysis. The series is classed as cell-based. In short, it runs like this:
as §3

Series [12] deals with Eukaryotic translation initiation factor 2-alpha kinase 1 (Homo sapiens) (UniProt Q9BQI3). Nature of the series: Activation of EIF2alpha kinase in human CRL2351 cells assessed as CHOP protein expression at 5 uM […] by Western blot analysis. The series is classed as cell-based. In outline: as §3
The target is the same in series [13]. Put plainly: Activation of EIF2alpha kinase in human CRL2351 cells assessed as CHOP mRNA expression at 5 uM after 5 hrs by PCR analysis. The series is classed as cell-based.
Series [14] concerns the target Eukaryotic translation initiation factor 2-alpha kinase 1 (Mus musculus) (UniProt Q9Z2R9). Nature of the series: Activation of EIF2alpha kinase in mouse KLN205 cells assessed as CHOP mRNA expression at 20 uM after 5 hrs by PCR analysis. The series is classed as cell-based.
Series [15] deals with Eukaryotic translation initiation factor 2-alpha kinase 1 (Homo sapiens) (UniProt Q9BQI3). Put plainly: Activation of EIF2alpha kinase in human CRL2351 cells assessed as reduction in eIF2-GTP-initiator methionine tRNA ternary complex measuring increase in firefly/renilla luciferase ratio at 40 uM after 16 hrs by dual luciferase reporter gene assay relative to control. The series is classed as cell-based. In short, it runs like this: as §2

For series [16] the target is unchanged. Nature of the series: Activation of EIF2alpha kinase in human CRL2351 cells assessed as reduction in eIF2-GTP-initiator methionine tRNA ternary complex measuring increase in firefly/renilla luciferase ratio at 10 uM after 16 hrs by dual luciferase reporter gene assay relative to control. The series is classed as cell-based. In short, it runs like this: as §2

The target is the same in series [17]. Nature of the series: Activation of EIF2alpha kinase in human CRL2351 cells assessed as reduction in eIF2-GTP-initiator methionine tRNA ternary complex measuring increase in firefly/renilla luciferase ratio at 2.5 to 80 uM after 16 hrs by dual luciferase reporter gene assay relative to control. The series is classed as cell-based. In outline:
as §2

In series [18] the target is Eukaryotic translation initiation factor 2-alpha kinase 1 (Mus musculus) (UniProt Q9Z2R9). Nature of the series: Activation of EIF2alpha kinase in mouse KLN205 cells assessed as reduction in eIF2-GTP-initiator methionine tRNA ternary complex measuring increase in firefly/renilla luciferase ratio at 2.5 to 80 uM after 16 hrs by dual luciferase reporter gene assay relative to control. The series is classed as cell-based. In short, it runs like this: as §4

Series [19] shares this target. Nature of the series: Activation of EIF2alpha kinase in mouse KLN205 cells assessed as reduction in eIF2-GTP-initiator methionine tRNA ternary complex measuring increase in firefly/renilla luciferase ratio at 5 uM after 16 hrs by dual luciferase reporter gene assay relative to control. The series is classed as cell-based. In outline:
as §4

In series [20] the target is Eukaryotic translation initiation factor 2-alpha kinase 1 (Homo sapiens) (UniProt Q9BQI3). Put plainly: Activation of EIF2alpha kinase in human CRL2351 cells assessed as reduction in eIF2-GTP-initiator methionine tRNA ternary complex measuring increase in firefly/renilla luciferase ratio at 20 uM after 16 hrs by dual luciferase reporter gene assay relative to control. The series is classed as cell-based. In outline:
as §2

Eukaryotic translation initiation factor 2-alpha kinase 1 (Mus musculus), sequence (Q9Z2R9 whole entry): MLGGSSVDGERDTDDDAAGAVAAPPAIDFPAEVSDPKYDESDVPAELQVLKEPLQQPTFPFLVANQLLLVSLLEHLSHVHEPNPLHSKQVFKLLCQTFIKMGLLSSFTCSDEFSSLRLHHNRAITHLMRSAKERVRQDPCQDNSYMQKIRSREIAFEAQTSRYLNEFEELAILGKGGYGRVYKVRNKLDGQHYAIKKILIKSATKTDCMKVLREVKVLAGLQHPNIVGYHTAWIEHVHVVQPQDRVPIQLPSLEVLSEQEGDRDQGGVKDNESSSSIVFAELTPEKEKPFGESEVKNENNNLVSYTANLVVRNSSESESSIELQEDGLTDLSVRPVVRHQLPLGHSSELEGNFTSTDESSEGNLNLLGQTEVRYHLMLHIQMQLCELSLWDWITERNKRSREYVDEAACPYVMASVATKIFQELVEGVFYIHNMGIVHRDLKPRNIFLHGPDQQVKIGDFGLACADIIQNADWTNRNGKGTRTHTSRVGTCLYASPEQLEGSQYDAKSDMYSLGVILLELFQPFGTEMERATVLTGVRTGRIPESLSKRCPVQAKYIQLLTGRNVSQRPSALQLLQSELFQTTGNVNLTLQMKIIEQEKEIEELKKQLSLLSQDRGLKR
Eukaryotic translation initiation factor 2-alpha kinase 1 (Homo sapiens), sequence (Q9BQI3 whole entry): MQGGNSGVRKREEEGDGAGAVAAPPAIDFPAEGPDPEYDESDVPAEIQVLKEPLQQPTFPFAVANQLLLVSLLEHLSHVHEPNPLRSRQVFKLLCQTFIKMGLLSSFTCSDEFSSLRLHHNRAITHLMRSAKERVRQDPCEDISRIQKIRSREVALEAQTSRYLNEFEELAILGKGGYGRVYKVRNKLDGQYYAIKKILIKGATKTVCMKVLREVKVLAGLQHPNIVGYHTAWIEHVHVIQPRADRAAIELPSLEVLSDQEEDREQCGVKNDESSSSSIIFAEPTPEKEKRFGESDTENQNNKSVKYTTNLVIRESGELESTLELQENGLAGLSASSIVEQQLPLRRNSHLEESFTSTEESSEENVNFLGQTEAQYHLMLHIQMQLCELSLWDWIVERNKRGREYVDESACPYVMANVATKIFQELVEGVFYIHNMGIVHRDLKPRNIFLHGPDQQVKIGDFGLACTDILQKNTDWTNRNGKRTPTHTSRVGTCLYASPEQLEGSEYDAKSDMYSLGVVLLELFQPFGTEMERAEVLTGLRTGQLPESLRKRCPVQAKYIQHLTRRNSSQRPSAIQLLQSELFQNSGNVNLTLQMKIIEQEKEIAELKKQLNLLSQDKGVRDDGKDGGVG

Regarding `Cc1ccc(NC(=O)Nc2ccc(Cl)c(Cl)c2)cc1OCCN1CCNCC1`, the figures for the IC50 in series [1], in series [2] and in [4] were more than 20000 nM, 5200 nM and 5000 nM, respectively. Moreover, the outcome in series [3] was Active.
For the molecule `COc1cc(NC(=O)Nc2ccc(Cl)c(C(F)(F)F)c2)ccc1C`, the figures for the IC50 in series [1], in series [2] and in series [4] were 18600 nM, 2800 nM and 2300 nM, respectively. The Ratio in series [5] is 8.
In the case of `O=C(Nc1cc(C(F)(F)F)cc(C(F)(F)F)c1)Nc1cc(C(F)(F)F)cc(C(F)(F)F)c1`, the solubility result in series [6] is “Insoluble”. In addition, the IC50 in [1] came out at 4200 nM; in [2] it was 300 nM; in [4], 1800 nM. The outcome in series [7], in [9], in [10], in series [11], in series [12] and in [13] was Active. Also, the result in [14] was Active. Further, in [8], the Ratio is 11.
For `O=C(Nc1ccc(Cl)c(Cl)c1)Nc1ccc(Cl)c(Cl)c1`, the solubility result in series [6] is recorded as “Insoluble”. Besides, the IC50 in series [1] is more than 20000 nM; in [2], 1000 nM; in [4], 2400 nM. Also, the Ratio in series [5] amounted to 11.
Turning to `O=C(Nc1ccc(Cl)c(Cl)c1)Nc1ncccc1O`, the IC50 in [1] was more than 20000 nM; in [2] it was 1600 nM; in [4], 1400 nM. Further, in series [15], the Ratio came to 12.
For the molecule `O=C(Nc1cc(C(F)(F)F)cc(C(F)(F)F)c1)Nc1ncccc1O`, the IC50 in [1] came to 14800 nM; in series [2], 600 nM; in [4], 700 nM.
For the molecule `Cc1ccc(NC(=O)Nc2ccc(Cl)c(Cl)c2)cc1OCCN1CCOCC1`, the results for the IC50 in [1], in [2] and in series [4] were more than 20000 nM, 12000 nM and 2400 nM, respectively. Further, the outcome in series [3] was Active.
For the molecule `Cc1ccc(NC(=O)Nc2cc(C(F)(F)F)cc(C(F)(F)F)c2)cc1OCCN1CCOCC1`, the IC50 in series [1] was found to be 18800 nM; in series [2], 800 nM; in [4], 2300 nM. The Ratio in [16] came out at 10.
The matching figures for `Cc1ccc(NC(=O)Nc2cc(C(F)(F)F)cc(C(F)(F)F)c2)cc1OCCN1CCNCC1`: more than 20000 nM, 3200 nM, 4200 nM and 9.
`O=C(Nc1ccc(Cl)c(C(F)(F)F)c1)Nc1ncccc1O`: the IC50 stood at 15400 nM in series [1], 600 nM in [2] and 800 nM in [4]. Further, the outcome in series [7], in [17], in [10], in [11], in series [18] and in series [12] was Active. Also, the result in series [13] and in series [14] was Active.
As to `COc1cc(NC(=O)Nc2ccc(Cl)c(Cl)c2)ccc1C`, the IC50 in series [1] was more than 20000 nM; in series [2], 500 nM; in series [4], 800 nM. The outcome in series [7], in series [3], in [10], in series [11], in [12] and in [13] was inactive. For the same molecule, the outcome in series [14] was inactive. Also, the Ratio in series [5] was less than 2.
Regarding `Cc1ccc(NC(=O)Nc2ccc(Cl)c(C(F)(F)F)c2)cc1OCCN(C)C`, the IC50 in series [1] was 13600 nM; in [2], 2300 nM; in [4] it was 2400 nM.
Consider `Cc1ccc(NC(=O)Nc2ccc(Cl)c(C(F)(F)F)c2)cc1OCCN1CCNCC1`, for which the values for the IC50 in series [1], in series [2] and in series [4] were more than 20000 nM, 2500 nM and 1800 nM, respectively.
Consider `O=C(Nc1ccc(Cl)c(C(F)(F)F)c1)Nc1ccc(Cl)c(C(F)(F)F)c1`, for which the solubility entry in series [6] is listed as “Insoluble”. In addition, the results for the concentration for half-maximal inhibition (IC50) in series [1], in [2] and in series [4] were 1300 nM, 1800 nM and 2400 nM, respectively. Also, in [8], the Ratio was 11.
For the molecule `Cc1ccc(NC(=O)Nc2ccc(Cl)c(Cl)c2)cc1OCCN(C)C`, the IC50 in series [1] came out at 14700 nM; in series [2] it was 5800 nM; in [4], 4100 nM. The outcome in series [3] was Active.
With `COc1cc(NC(=O)Nc2cc(C(F)(F)F)cc(C(F)(F)F)c2)ccc1C`, the IC50 in series [1] worked out at 6600 nM; in [2], 500 nM; in [4], 1800 nM. Moreover, the result in series [7], in series [10], in series [11], in series [19], in [12] and in series [13] was Active. In addition, the result in [14] was Active. The Ratio in [5] came out at 9.
Consider `Cc1ccc(NC(=O)Nc2ccc(Cl)c(C(F)(F)F)c2)cc1OCCN1CCOCC1`, for which the IC50 was more than 20000 nM in [1], 1100 nM in [2] and 2600 nM in [4].
As to `Cc1ccc(NC(=O)Nc2ccc(Cl)c(Cl)c2)cc1O`, the figures for the IC50 in [1], in [2] and in [4] were more than 20000 nM, 2300 nM and 7500 nM, respectively. Also, in [20], the Ratio is 11.
For the molecule `Cc1ccc(NC(=O)Nc2cc(C(F)(F)F)cc(C(F)(F)F)c2)cc1OCCN(C)C`, the figures for the IC50 in series [1], in [2] and in series [4] were 8900 nM, 7600 nM and 2400 nM, respectively. Further, the Ratio in series [16] stood at 9.
With `Cc1ccc(NC(=O)Nc2cc(C(F)(F)F)cc(C(F)(F)F)c2)cc1O`, the IC50 amounted to 15700 nM in series [1], 1200 nM in series [2] and 2800 nM in series [4].
Turning to `Cc1ccc(NC(=O)Nc2ccc(Cl)c(C(F)(F)F)c2)cc1O`, the results for the IC50 in [1], in series [2] and in series [4] were more than 20000 nM, 1600 nM and 9500 nM, respectively. Besides, the Ratio in series [16] was determined as 11.
